According to ChEMBL document CHEMBL1142730, “Design of HIV-1 protease inhibitors active on multidrug-resistant virus” (J Med Chem, 2005):
In brackets after ≈: the same amount, converted by molar mass.

Legend:
[1] = In vitro solubility at was determined; pH=5; type: ADME
Procedure, shortened: (§1)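 Aqueous solubility measured at pH 5 and pH 7, expressed in […].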

Rattus norvegicus = species on record: Rattus norvegicus; assay: In vitro metabolic stability value after 30 min of incubation with liver microsomes of rat was determined; type: functional; details: Microsome
Procedure, shortened: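 Compound at 10 µM incubated at 37 °C with dog, human or rat liver microsomes. Residual parent compound quantified directly by LC-MS. Value is percent parent remaining after 30 min.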

[2] = test system: Human immunodeficiency virus 1; assay: Toxicity value against wild type HIV-1 IIIB was determined; type: functional
Procedure, shortened: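 MT4 cells (150 000 cells/mL) mock-infected, run in parallel with HIV-infected cultures over an identical compound concentration range. Incubated 3 days at 37 °C, 5% CO₂. Reduced expression of the […] GFP reporter serves as the toxicity marker.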

Caco-2 [3] = assay: In vitro increase in apparent permeability from apical to basolateral was determined in Caco-2 (human colon carcinoma) cells; type: functional, cell-based
Procedure, shortened: (§2)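 Caco-2 monolayer apparent permeability measured apical-to-basolateral and basolateral-to-apical; reported as Papp in cm/s (×10⁶).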

Caco-2 [4] = assay: In vitro increase in apparent permeability from basolateral to apical was determined in Caco-2 (human colon carcinoma) cells; type: functional, cell-based; procedure, shortened: as §2
[5] = In vitro solubility at was determined; pH=7; type: ADME; procedure, shortened: as §1
[6] = test system: Human immunodeficiency virus 1; assay: Protease inhibitory activity against HIV-1 r13034 mutant strain was determined; type: functional, organism-based
[7] = test system: Human immunodeficiency virus 1; assay: Protease inhibitory activity against HIV-1 GSS004421 mutant strain was determined; type: functional, organism-based
[8] = test system: Human immunodeficiency virus 1; assay: Protease inhibitory activity against HIV-1 r13363 mutant strain was determined; type: functional, organism-based
[9] = test system: Human immunodeficiency virus 1; assay: Protease inhibitory activity against wild type HIV-1 IIIB was determined; type: functional, organism-based
[10] = test system: Human immunodeficiency virus 1; assay: Protease inhibitory activity against HIV-1 r13025 mutant strain was determined; type: functional, organism-based
[11] = In vivo time to reach maximum plasma concentration value in dog was determined at a dosage of 20 mg/kg; type: ADME, organism-based, Canis lupus familiaris; parameters: dose 20 mg/kg
Procedure, shortened: (§3)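 Oral dosing in dog at 20 mg/kg, coadministered with ritonavir. Compound given as a solution in PEG400 or in 40% w/v hydroxypropyl-β-cyclodextrin with 2% citric acid. Plasma Cmax, Tmax, t1/2 and AUC determined.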

[12] = In vivo area under the concentration time curve value in dog was determined at a dosage of 20 mg/kg; type: ADME, organism-based, Canis lupus familiaris; parameters: dose 20 mg/kg; procedure, shortened: as §3
[13] = In vivo half life value in dog was determined at a dosage of 20 mg/kg; type: ADME, organism-based, Canis lupus familiaris; parameters: dose 20 mg/kg; procedure, shortened: as §3
[14] = Maximum plasma concentration value in dog was determined at a dosage of 20 mg/kg; type: ADME, organism-based, Canis lupus familiaris; parameters: dose 20 mg/kg; procedure, shortened: as §3
[15] = molecular target: Human immunodeficiency virus type 1 protease (Human immunodeficiency virus 1, UniProt Q72874); assay: Binding affinity against HIV-1 protease
Procedure, shortened: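 Isothermal titration calorimetry by displacement: the protease was pre-titrated with acetylpepstatin (300 µM) as the weaker binder, then the inhibitor (125 or 200 µM in the syringe) was injected to saturation into protease (9–21 µM). Buffer was 10 mM sodium acetate pH 5.0, 2% DMSO, 2 mM TCEP. Heats of dilution were subtracted, and each run was done at least twice.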

SMILES	solubility [1] [µg/mL]	Metabolic stability (Rattus norvegicus) [%]	pCC50 [2]	Papp (Caco-2 [3]) [×10⁻⁶ cm/s]	Papp (Caco-2 [4]) [×10⁻⁶ cm/s]	solubility [5] [µg/mL]	pEC50 [6]	pEC50 [7]	pEC50 [8]	EC50 [9] [nM]	pEC50 [10]	Tmax [11] [h]	AUC [12] [ng·h/mL]	half-life [13] [h]	Cmax [14] [ng/mL]	Kd [15] [nM]
CC(C)CN(C[C@@H](O)[C@H](Cc1ccccc1)NC(=O)O[C@H]1CO[C@H]2OCC[C@H]21)S(=O)(=O)c1ccc2nc(N)sc2c1	< 10	77	4.77	9.9	27.3	< 10	8.42	8.59	7.9	9.12	8.51	–	–	–	–	–
CC(C)c1nc(CN(C)C(=O)N[C@H](C(=O)N[C@@H](Cc2ccccc2)C[C@H](O)[C@H](Cc2ccccc2)NC(=O)OCc2cncs2)C(C)C)cs1 [RITONAVIR]	–	–	4.53	–	–	–	5.3	4.97	4.89	64.6	5.99	–	–	–	–	–
CC(C)CN(C[C@@H](O)[C@H](Cc1ccccc1)NC(=O)O[C@H]1CO[C@H]2OCC[C@H]21)S(=O)(=O)c1ccc2ncsc2c1	–	–	< 4.49	–	–	–	8.11	7.78	6.57	1.1	7.83	–	–	–	–	–
CC(C)(C)NC(=O)[C@@H]1C[C@@H]2CCCC[C@@H]2CN1C[C@@H](O)[C@H](Cc1ccccc1)NC(=O)[C@H](CC(N)=O)NC(=O)c1ccc2ccccc2n1	–	–	4.68	–	–	–	5.91	6.3	7.54	26.3	6.83	–	–	–	–	–
CC(C)CN(C[C@@H](O)[C@H](Cc1ccccc1)NC(=O)O[C@H]1CO[C@H]2OCC[C@H]21)S(=O)(=O)c1ccc2nc(N(C)CCCN(C)C)sc2c1	1640 (≈ 2330 µM)	47	4.68	2	8.5	1180 (≈ 1680 µM)	7.32	6.71	6.08	14.8	6.95	1	6590	2.9	1680	–
CNc1nc2ccc(S(=O)(=O)N(CC(C)C)C[C@@H](O)[C@H](Cc3ccccc3)NC(=O)O[C@H]3CO[C@H]4OCC[C@H]43)cc2s1	< 10	72	< 4.49	19.3	14.2	< 10	8.81	8.59	7.81	0.912	8.81	–	–	–	–	–
CC(C)CN(C[C@@H](O)[C@H](Cc1ccccc1)NC(=O)OC1CCOC1)S(=O)(=O)c1ccc(N)cc1 (single isomer, unassigned)	–	–	< 4.49	–	–	–	6.01	5.75	4.95	43.7	6.43	–	–	–	–	–
CC(C)CN(C[C@@H](O)[C@H](Cc1ccccc1)NC(=O)O[C@H]1CO[C@H]2OCC[C@H]21)S(=O)(=O)c1ccc2nc(NCCN3CCCC3)oc2c1	–	–	4.49	–	–	–	7.48	7.21	6.88	26.3	7.12	–	–	–	–	–
CC(C)(C)NC(=O)[C@@H]1CN(Cc2cccnc2)CCN1C[C@@H](O)C[C@@H](Cc1ccccc1)C(=O)N[C@H]1c2ccccc2C[C@H]1O.O	–	–	< 4.49	–	–	–	5.9	6.47	6.39	39.8	5.97	–	–	–	–	–
CC(C)CN(C[C@@H](O)[C@H](Cc1ccccc1)NC(=O)O[C@H]1CO[C@H]2OCC[C@H]21)S(=O)(=O)c1ccc2nc(NCCCN(C)C)sc2c1	–	–	4.73	–	–	–	8.17	7.72	7.53	57.5	7.69	–	–	–	–	–
CC(C)CN(C[C@@H](O)[C@H](Cc1ccccc1)NC(=O)O[C@H]1CO[C@H]2OCC[C@H]21)S(=O)(=O)c1ccc2nc(N(C)CCCN3CCCC3)oc2c1	–	–	< 4.49	–	–	–	6.34	6.22	5.22	69.2	6.63	–	–	–	–	–
CC(C)CN(C[C@@H](O)[C@H](Cc1ccccc1)NC(=O)O[C@H]1CO[C@H]2OCC[C@H]21)S(=O)(=O)c1ccc2nc(NCCN3CCCC3)sc2c1	90 (≈ 128 µM)	56	< 4.49	3.5	21.7	< 10	7.91	7.86	7.49	11	7.88	0.5	6050	1.66	1970	0.0637
Cc1c(O)cccc1C(=O)N[C@@H](CSc1ccccc1)[C@H](O)CN1C[C@H]2CCCC[C@H]2C[C@H]1C(=O)NC(C)(C)C	–	–	4.75	–	–	–	5.9	6.28	5.82	70.8	5.31	–	–	–	–	–
CC(C)CN(C[C@@H](O)[C@H](Cc1ccccc1)NC(=O)O[C@H]1CO[C@H]2OCC[C@H]21)S(=O)(=O)c1ccc2nc(NCCN(C)C)sc2c1	410 (≈ 607 µM)	19	< 4.49	6.1	26.6	40 (≈ 59.2 µM)	8.09	7.9	7.67	11.2	7.84	–	–	–	–	–
